# Measured values collected from several papers.
# Each line is one published result; the experiments were not run side by side.
# Observed: cell growth or viability
Compound,cell line,assay,setting,quantity,value
Cc1nc(NC(=O)N2CCC[C@H]2C(N)=O)sc1-c1ccnc(C(C)(C)C(F)(F)F)c1,TCC-SUP,ATP luminescence,5 days,EC50,3.07 µM
Cc1c(-c2ccc(N3CCc4cccc(C(=O)Nc5nc6ccccc6s5)c4C3)nc2C(=O)O)cnn1CC12CC3CC(C1)CC(C(=O)NCCOCCOCCOCCNc1cccc4c1C(=O)N(C1CCC(=O)NC1=O)C4=O)(C3)C2 (centres unmarked),MOLT-4,MTS,48 h,IC50,0.0846 µM
O=C(C[C@@H](C(F)F)n1ccc(F)n1)N1CCC(O)(Cn2cnc3c(cnn3-c3ccc(F)cc3)c2=O)CC1,LNCaP,CCK-8,1.524 nM,viability,90%
Nc1nc(S)nc(O)c1N=Cc1cn(-c2ccccc2)nc1-c1ccc([N+](=O)[O-])cc1,Jurkat,,48 h,CC50,> 40 µM
N#CSCc1cc(=O)oc2cc(O)ccc12,T47D,SRB,,GI50,5.9 µM
Cc1ccc(-c2nn(-c3ccccc3)cc2C=Nc2c(N)nc(S)nc2O)cc1,Jurkat,,48 h,CC50,13.1 µM
Cc1nc(Nc2ncc(C(=O)Nc3c(C)cccc3Cl)s2)cc(N2CC[C@H](O)C2)n1,Jurkat,ATP luminescence,"10 µM, 72 h",inhibition,47%
C=C(NC(=O)C(=C)NC(=O)c1csc(C2=N[C@@H]3c4csc(n4)[C@H]4NC(=O)c5csc(n5)[C@H]([C@](C)(O)[C@@H](C)O)NC(=O)[C@H]5CSC(=N5)/C(=C/C)NC(=O)[C@H]([C@@H](C)O)NC(=O)c5csc(n5)[C@]3(CC2)NC(=O)[C@H](C)NC(=O)C(=C)NC(=O)[C@H](C)NC(=O)[C@H]([C@@H](C)CC)N[C@@H]2C=Cc3c([C@H](C)O)cc(nc3[C@H]2O)C(=O)O[C@@H]4C)n1)C(N)=O,LNCaP,,,EC50,4.4 µM
Cc1ncsc1-c1ccc([C@H](C)NC(=O)[C@@H]2C[C@@H](O)CN2C(=O)[C@@H](NC(=O)CCCCCC(=O)N2CCN(CC[C@H](CSc3ccccc3)Nc3ccc(S(=O)(=O)NC(=O)c4ccc(N5CCN(CC6=C(c7ccc(Cl)cc7)CCC(C)(C)C6)CC5)cc4)cc3S(=O)(=O)C(F)(F)F)CC2)C(C)(C)C)cc1,MOLT-4,MTS,48 h,IC50,0.0771 µM
O=c1[nH]ncc(NN=Cc2cn(-c3ccccc3)nc2-c2ccccc2)c1Cl,Jurkat,,48 h,CC50,3.66 µM
Cc1ncsc1-c1ccc([C@H](C)NC(=O)[C@@H]2C[C@@H](O)CN2C(=O)[C@@H](NC(=O)CCCS(=O)(=O)NC(=O)c2nc(N3CCc4cccc(C(=O)Nc5nc6ccccc6s5)c4C3)ccc2-c2cnn(CC34CC5CC(CC(C5)C3)C4)c2C)C(C)(C)C)cc1,MOLT-4,MTS,48 h,IC50,0.0083 µM
COc1ccc(-c2nn(-c3ccccc3)cc2C=Nc2c(N)nc(S)nc2O)cc1,Jurkat,,48 h,CC50,17.3 µM
Cc1cc(=O)oc2cc(OCCCCSC#N)ccc12,T47D,SRB,,GI50,2.5 µM
Cc1ncsc1-c1ccc([C@H](C)NC(=O)[C@@H]2C[C@@H](O)CN2C(=O)[C@@H](NC(=O)CCCCS(=O)(=O)NC(=O)c2nc(N3CCc4cccc(C(=O)Nc5nc6ccccc6s5)c4C3)ccc2-c2cnn(CC34CC5CC(CC(C5)C3)C4)c2C)C(C)(C)C)cc1,MOLT-4,MTS,48 h,IC50,0.0084 µM
